# Tests used:
# Mus musculus [1] = assay: Reversal of cognitive deficit in amyloid beta (1 to 42)-treated Alzheimer's disease ICR mouse model assessed as increase in spatial memory function by measuring spontaneous alternation at 1 mg/kg, po administered for 3 consecutive days by Y maze test relative to control; format: functional
# Procedure, shortened: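 Acute AD model: preformed Aβ aggregates injected directly into the brains of normal mice to induce acute neurotoxicity. Compound given orally for three consecutive days, then the Y-maze was run. Read-out is percentage of spontaneous alternation, compared against normal and vehicle-treated mice.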
# Cytochrome P450 1A2 = target: T1, Cytochrome P450 1A2 (Homo sapiens, UniProt P05177); assay: Inhibition of CYP1A2 in human liver microsomes preincubated for 5 mins followed by addition of NADPH generating system measured after 20 mins by LC-MS/MS analysis; format: ADME
# T1 sequence (P05177 whole entry): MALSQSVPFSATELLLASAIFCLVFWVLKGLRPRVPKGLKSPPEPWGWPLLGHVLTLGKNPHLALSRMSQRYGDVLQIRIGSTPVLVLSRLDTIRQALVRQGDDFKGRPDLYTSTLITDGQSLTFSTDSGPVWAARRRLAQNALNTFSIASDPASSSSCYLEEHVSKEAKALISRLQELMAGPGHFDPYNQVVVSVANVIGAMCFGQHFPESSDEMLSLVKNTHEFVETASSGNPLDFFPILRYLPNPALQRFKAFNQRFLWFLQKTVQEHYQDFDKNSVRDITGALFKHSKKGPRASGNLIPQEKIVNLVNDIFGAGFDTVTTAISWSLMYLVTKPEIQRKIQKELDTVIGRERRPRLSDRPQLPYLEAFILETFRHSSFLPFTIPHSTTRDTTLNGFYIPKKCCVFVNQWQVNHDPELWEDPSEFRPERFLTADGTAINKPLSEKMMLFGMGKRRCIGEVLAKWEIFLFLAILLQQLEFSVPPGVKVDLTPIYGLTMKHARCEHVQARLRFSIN
# Procedure, shortened: (§1)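 Inhibition of each CYP isozyme (1A2, 2A6, 2C8, 2C9, 2C19, 2D6, 3A4) was measured in human liver microsomes. IC50 values were reported in μM.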
# [2] = Oral bioavailability in mouse at 30 mg/kg; format: ADME, organism-based; settings: in vivo
# Procedure, shortened: (§2)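 Mice received a single dose of 3 mg/kg i.v. or 3, 10 or 30 mg/kg orally. Plasma concentration-time profiles were analysed for AUC from zero to infinity and to the last measured time (hr*ng/mL), Cmax (ng/mL, C0 after i.v.), Tmax and terminal half-life (hr), and oral bioavailability (%).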
# [3] = Oral bioavailability in rat; format: ADME, organism-based; settings: in vivo
# [4] = AUClast in mouse at 10 mg/kg, po; format: ADME, organism-based; set-up: dose 10 mg/kg, route oral, time 0 - last; settings: in vivo; procedure, shortened: as §2
# [5] = Oral bioavailability in ICR mouse; format: ADME, organism-based; settings: in vivo
# [6] = Cmax in mouse at 10 mg/kg, po; format: ADME, organism-based; set-up: dose 10 mg/kg, route oral; settings: in vivo; procedure, shortened: as §2
# [7] = AUC in po dosed monkey; format: ADME, organism-based, Macaca mulatta; settings: rhesus monkey, in vivo
# [8] = Oral bioavailability in mouse at 3 mg/kg; format: ADME, organism-based; settings: in vivo; procedure, shortened: as §2
# [9] = Clearance in iv dosed monkey; format: ADME, organism-based, Macaca mulatta; settings: rhesus monkey, in vivo
# [10] = Terminal half life in mouse at 3 mg/kg, po; format: ADME, organism-based; settings: in vivo, read-out: beta t1/2 (converted)
# Procedure, shortened: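 Mouse pharmacokinetics: single i.v. dose of 3 mg/kg, or oral doses of 3, 10 and 30 mg/kg. Plasma concentration–time curves gave T1/2 (terminal, hr), Tmax (hr), Cmax, AUC and bioavailability (%).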
# [11] = Half-life in po dosed rat; settings: in vivo
# Canis familiaris = assay: Volume of distribution at steady state in po dosed dog; format: ADME, organism-based, Canis lupus familiaris; settings: in vivo
# [12] = target: Amyloid-beta precursor protein (Homo sapiens) (UniProt P05067); assay: Induction of HFIP-pretreated amyloid beta (1 to 42) (unknown origin) disaggregation at 3.1 to 50 uM after 1 hr by Thioflavin-T fluorescence assay relative to control
# Rhesus monkey = assay: Volume of distribution at steady state in po dosed monkey; format: ADME, organism-based, Macaca mulatta; settings: in vivo
# HT-22 = assay: Cytotoxicity against mouse HT22 cells assessed as effect on cell viability at 1.25 to 10 uM after 18 hrs by MTT assay; format: cell-based; settings: ht-22, 18 h
# Procedure, shortened: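 Mouse HT22 cells were treated with compound alone at the stated concentrations, without Aβ aggregates. Viability was read by MTT.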
# [13] = Cmax in po dosed rat; format: ADME, organism-based; set-up: route oral; settings: in vivo
# [14] = AUC (infinity) in mouse at 10 mg/kg, po; format: ADME, organism-based; set-up: dose 10 mg/kg, time infinity, route oral; settings: in vivo; procedure, shortened: as §2
# [15] = Ratio of AUC in ICR mouse brain to AUC in ICR mouse plasma at 10 mg/kg, po measured at 9 hrs; format: ADME, organism-based; settings: read-out: Ratio AUC
# Procedure, shortened: (§3)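 ICR mice (n=3) given a single oral dose of 10 mg/kg. Brain and plasma were sampled over nine hours, at 0.333, 1, 3, 6 and 9 h. Kp was calculated as AUC_brain/AUC_plasma.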
# Mus musculus [16] = assay: AUC (infinity) in mouse at 3 mg/kg, iv; format: ADME, organism-based; set-up: dose 3 mg/kg, route intravenous, time infinity; settings: in vivo; procedure, shortened: as §2
# Cytochrome P450 2A6 = target: T2, Cytochrome P450 2A6 (Homo sapiens, UniProt P11509); assay: Inhibition of CYP2A6 in human liver microsomes preincubated for 5 mins followed by addition of NADPH generating system measured after 20 mins by LC-MS/MS analysis; format: ADME; procedure, shortened: as §1
# T2 sequence (P11509 whole entry): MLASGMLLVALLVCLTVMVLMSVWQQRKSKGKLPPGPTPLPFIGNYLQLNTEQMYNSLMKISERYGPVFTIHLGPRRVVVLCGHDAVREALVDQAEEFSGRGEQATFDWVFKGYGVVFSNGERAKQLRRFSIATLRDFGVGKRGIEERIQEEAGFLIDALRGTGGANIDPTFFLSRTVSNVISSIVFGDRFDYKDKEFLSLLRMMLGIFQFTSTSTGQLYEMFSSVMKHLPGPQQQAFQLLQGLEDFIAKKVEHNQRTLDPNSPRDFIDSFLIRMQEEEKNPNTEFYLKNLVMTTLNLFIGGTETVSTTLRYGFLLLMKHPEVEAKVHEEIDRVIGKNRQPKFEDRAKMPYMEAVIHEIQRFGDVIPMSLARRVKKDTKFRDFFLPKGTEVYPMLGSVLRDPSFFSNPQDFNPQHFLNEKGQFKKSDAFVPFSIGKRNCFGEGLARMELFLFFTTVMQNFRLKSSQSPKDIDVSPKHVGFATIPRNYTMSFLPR
# Mus musculus [17] = assay: Antiamyloidogenic activity in double APP/PS1 transgenic Alzheimer's disease mouse model assessed as amyloid beta (1 to 42) levels in brain at 100 mg/kg, po qd administered for 8 weeks by sandwich ELISA relative to control; format: functional
# Procedure, shortened: (§4)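 APP/PS1 mice, 29 weeks old, were dosed orally once daily for eight weeks at 30 or 100 mg/kg, with a vehicle group. Brain tissue was homogenized and amyloid fibrils were solubilized to monomers. Aβ1-40 and Aβ1-42 were then quantified by immunoassay with antibodies specific to monomeric Aβ.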
# [18] = Cmax in po dosed monkey; format: ADME, organism-based, Macaca mulatta; set-up: route oral; settings: rhesus monkey, in vivo
# [19] = Ratio of AUC in ICR mouse brain to AUC in ICR mouse plasma at 10 mg/kg, po measured at 0.333 hrs; format: ADME, organism-based; settings: read-out: Ratio AUC; procedure, shortened: as §3
# Mus musculus [20] = assay: Antiamyloidogenic activity in po dosed double APP/PS1 transgenic Alzheimer's disease mouse model assessed as decrease in amyloid beta (1 to 40) levels in brain administered as qd for 8 weeks by sandwich ELISA; format: functional, organism-based; procedure, shortened: as §4
# Amyloid-beta precursor protein (Homo sapiens), sequence (P05067 whole entry): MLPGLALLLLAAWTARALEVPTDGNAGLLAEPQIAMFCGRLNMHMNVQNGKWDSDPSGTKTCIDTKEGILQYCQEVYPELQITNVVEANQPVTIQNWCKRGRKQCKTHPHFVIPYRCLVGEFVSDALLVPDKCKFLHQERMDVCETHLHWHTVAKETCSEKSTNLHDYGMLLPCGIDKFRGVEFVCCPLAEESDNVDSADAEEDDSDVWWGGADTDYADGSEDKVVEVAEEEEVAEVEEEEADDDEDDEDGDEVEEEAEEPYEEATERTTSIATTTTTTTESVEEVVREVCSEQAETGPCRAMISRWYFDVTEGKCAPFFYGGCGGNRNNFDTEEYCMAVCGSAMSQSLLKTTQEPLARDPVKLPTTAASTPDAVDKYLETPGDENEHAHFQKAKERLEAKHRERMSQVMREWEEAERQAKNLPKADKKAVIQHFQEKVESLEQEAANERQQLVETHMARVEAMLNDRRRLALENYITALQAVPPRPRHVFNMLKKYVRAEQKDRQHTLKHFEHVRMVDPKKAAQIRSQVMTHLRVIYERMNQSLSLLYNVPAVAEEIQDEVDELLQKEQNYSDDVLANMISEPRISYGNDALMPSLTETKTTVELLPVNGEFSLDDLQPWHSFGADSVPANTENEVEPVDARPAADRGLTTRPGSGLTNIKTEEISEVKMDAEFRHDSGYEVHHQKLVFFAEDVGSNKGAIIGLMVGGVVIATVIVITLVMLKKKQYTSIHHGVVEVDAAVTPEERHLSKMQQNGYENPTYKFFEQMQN
smiles,measurement,setting,value
COCCCc1ccc2oc(-c3ccc(OC)c(OC)c3)cc2c1,Activity,Mus musculus [1],71.22%
same,IC50,Cytochrome P450 1A2,> 50 µM
same,bioavailability,[2],79.1%
same,bioavailability,[3],51%
same,AUC(0-t),[4],2240 ng·h/mL
same,bioavailability,[5],83.3%
same,Cmax,[6],660 ng/mL
same,AUC,[7],13700 ng·h/mL
same,bioavailability,[8],21.4%
same,clearance,[9],7 mL/min/kg
same,half-life,[10],2 h
same,t1/2,[11],3.8 h
same,Vdss,Canis familiaris,2.7 L/kg
same,Activity,[12],40%
same,Vdss,Rhesus monkey,3.8 L/kg
same,Activity,HT-22,Non-Toxic
same,Cmax,[13],421 ng/mL
same,AUC(0-inf),[14],2290 ng·h/mL
same,Kp at 9 h,[15],1.4
same,AUC,Mus musculus [16],1325.1 ng·h/mL
same,IC50,Cytochrome P450 2A6,> 50 µM
same,Activity,Mus musculus [17],70%
same,Cmax,[18],969 ng/mL
same,Kp at 0.333 h,[19],1.2
same,Activity,Mus musculus [20],Dose-dependent effect

# — ChEMBL document CHEMBL4028909, “Discovery of an Orally Bioavailable Benzofuran Analogue That Serves as a β-Amyloid Aggregation Inhibitor for the Potential Treatment of Alzheimer's Disease” (J Med Chem, 2018)
